Compound activity as filed in PubChem BioAssay.
Many of the other results were omitted from the sample, so hits are more common in it than they were.
GSK3beta inhib: human GSK3beta kinase inhibition | GST-GSK3beta kinase, ADP-Glo luminescence, 60 min; stronger effect = lower value | P49841 | 0.038% of 300,000 active | activity score (negative = inhibition), % at 10 µM;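 active means more than half of replicate wells score below -50%, meaning over 50% inhibition versus plate controls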
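Test system – GST-tagged human GSK3beta kinase, cell-free · Incubation – 60 min enzyme reaction, room temperature · Signal – ADP-Glo luminescence · Also added – peptide substrate and ATP at 25 µM · Controls – DMSO neutral wells and GW8510 at 20 µM as positive · Buffer or medium – Tris/MgCl2 kinase buffer · Measure – Luminescence-derived activity versus plate DMSO and GW8510 wells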
CDK5 p35 inh: inhibitors of human CDK5/p35 kinase; Q00535+Q15078; Recombinant CDK5/p35, ADP-Glo luminescence, 60 min; inhibition, % at 10 µM; 0.01% of 330,000 active; AID 488839;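 active means highest replicate inhibition of at least 50% and at least 75% of replicates reaching 50%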
Target sequence (Q00535 whole entry, looked up): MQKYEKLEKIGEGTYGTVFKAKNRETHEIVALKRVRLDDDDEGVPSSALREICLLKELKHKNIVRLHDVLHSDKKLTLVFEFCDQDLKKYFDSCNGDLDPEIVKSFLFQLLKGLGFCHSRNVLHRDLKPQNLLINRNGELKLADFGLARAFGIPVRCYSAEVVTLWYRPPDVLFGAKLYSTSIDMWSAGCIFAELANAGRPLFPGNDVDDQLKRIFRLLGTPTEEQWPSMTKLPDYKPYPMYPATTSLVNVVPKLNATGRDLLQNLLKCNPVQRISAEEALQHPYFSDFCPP
Target sequence (Q15078 whole entry, looked up): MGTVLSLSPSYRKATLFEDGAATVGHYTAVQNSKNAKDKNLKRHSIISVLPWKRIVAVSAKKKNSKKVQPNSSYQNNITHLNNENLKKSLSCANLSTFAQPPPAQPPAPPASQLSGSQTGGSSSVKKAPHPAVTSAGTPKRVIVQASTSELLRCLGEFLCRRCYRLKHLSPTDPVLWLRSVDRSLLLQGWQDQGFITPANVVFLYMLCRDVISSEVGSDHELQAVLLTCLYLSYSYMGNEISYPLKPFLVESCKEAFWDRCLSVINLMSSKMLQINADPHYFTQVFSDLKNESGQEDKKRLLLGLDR
STK33 kinase inh: blocks human STK33 kinase activity | purified STK33, MBP phosphorylation, ADP-Glo luminescence | AID 2661 | inhibition, % at 10 µM | 0.073% of 320,000 active;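 active means inhibition at or above 25%, using the most active replicate where run in duplicate; inactive means inhibition below 25%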
GSK3 alpha inh: inhibitors of human GSK-3 alpha kinase; inhibition, % at 10 µM; 0.1% of 320,000 active; ADP-Glo luminescence, 60 min; P49840;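 active means more than half of replicates show inhibition above 20%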;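 further: GST-tagged GSK-3 alpha with peptide substrate and 25 µM ATP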
DYRK1A inh: blocks rat Dyrk1A kinase activity. Q63470. ADP-Glo luminescence, NFATc1 peptide. inhibition, % at 12.5 µM. 0.43% of 310,000 active; in the data active means inhibition above about 50%
ADP-Glo artifact: interferes with ADP-Glo luciferase readout without Dyrk1A; shares compounds with DYRK1A inh; ADP-Glo luciferase artifact assay, no Dyrk1A, luminescence; AC50, µM (doses to about 12 µM); 1,300 tested, under 10 active;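 active means fitted half-maximal dose AC50 no more than ten times the top valid tested dose, with luminescence dropping as dose rises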
Large screens that a line does not name were inactive (follow-up assays come after a bar, where shown).

Cc1cc2c(s1)NC(=O)CN=C2c1cccs1	GSK3 alpha inh 54
CCn1nc(/C=C/c2ccccc2)nc2c(=O)n(C)c(=O)nc1-2	DYRK1A inh 50 (no result: STK33 kinase inh, GSK3 alpha inh) | ADP-Glo artifact inactive
COc1ccc2c(c1)[nH]c1c(C)nccc12	none (no result: GSK3beta inhib)
NC(=S)c1cn(C2OC(CO)C(O)C2O)c2ncnc(N)c12 (stereo not given)	GSK3beta inhib -52, STK33 kinase inh 67, GSK3 alpha inh 64, DYRK1A inh 95 | ADP-Glo artifact inactive
CCN1C(=O)C(=C2C=C(C)N(Cc3ccco3)C(C)=C2)C(=O)N(CC)C1=S	GSK3 alpha inh 55
C[C@H]1CCCC(=O)CCC/C=C/c2cc(O)cc(O)c2C(=O)O1	STK33 kinase inh 28, GSK3 alpha inh 52
C[C@]12CC[C@H](O)C[C@H]1CC[C@@H]1[C@@H]2CC[C@]2(C)C(=O)CC[C@@H]12	none (no result: GSK3beta inhib, STK33 kinase inh, GSK3 alpha inh)
CCn1nc(-c2cccs2)nc2c(=O)n(C)c(=O)nc1-2	DYRK1A inh 63 (no result: GSK3beta inhib, STK33 kinase inh, GSK3 alpha inh)
CCC1CN1P(=O)(Oc1ccc(Cl)cc1)N1CC1CC (stereo not given)	none (no result: GSK3beta inhib, STK33 kinase inh, GSK3 alpha inh)
COc1cc(O)cc2c1C(=O)OC(C)CCCC(=O)CCC/C=C\2 (stereo not given)	none
CC[n+]1c(/C=C/N(C)c2ccccc2)sc2ccc(Cl)cc21	GSK3beta inhib -53 (no result: DYRK1A inh)
O=C1CN=C(c2ccccc2)c2c(sc3c2CCCC3)N1	GSK3 alpha inh 56
O=C1CN=C(c2cccs2)c2c(sc3c2CCCC3)N1	GSK3beta inhib -59, GSK3 alpha inh 82
CCOc1ccc(-n2c(-c3cccs3)nc3ccccc3c2=O)cc1	none
COC(=O)C1=C(c2ccc(F)cc2OCc2ccccc2)C[C@@H]2CC[C@H]1N2C(=O)NC1CC1	DYRK1A inh 55 (no result: GSK3beta inhib) | ADP-Glo artifact inactive
Cc1ccccc1C1=NCC(=O)N(CC(=O)NCc2ccco2)c2sc3c(c21)CCCC3	none (no result: GSK3beta inhib)
COc1ccc2nc(NC(=O)CCc3nc(C4=CCN(C)CC4)no3)sc2c1	GSK3 alpha inh 53
Cc1nn(CC(C)C)c(Cl)c1C(=O)NC1CCCCC1	none (no result: GSK3beta inhib, STK33 kinase inh, GSK3 alpha inh)
CCSC(=O)N1CCCCCC1	none (no result: GSK3beta inhib, DYRK1A inh)
CCN(CC)CCC(=O)O[C@H]1CC[C@]2(C)C3CC[C@@]4(C)C(CC[C@]4(C)O)C3CC[C@H]2C1 (stereo not given in full)	none (no result: GSK3beta inhib)
O=C(O)C1CC2(Cl)C(Cl)=C(Cl)C1(Cl)C2(Cl)Cl (stereo not given)	none (no result: GSK3beta inhib, STK33 kinase inh, GSK3 alpha inh)
O=c1[nH]c(=O)n(-c2ccccc2)c(O)c1/C=C1/C(c2ccccc2)=Nc2ccccc21	DYRK1A inh 61 | ADP-Glo artifact inactive
CC1=NCCc2c1[nH]c1cc(O)ccc21	DYRK1A inh 79 (no result: GSK3beta inhib) | ADP-Glo artifact inactive
CCC(=NCCCn1ccnc1)c1c(O)n(-c2ccccc2)c(=O)[nH]c1=O	none (no result: DYRK1A inh)
COc1ccc(-n2c(/C=C/c3ccc(O)cc3)nc3ccccc3c2=O)cc1	none
C#C[C@]1(O)CCC2C3C(CC[C@@]21C)[C@@]1(C)CC[C@@H](O)CC1=C[C@H]3O (stereo not given in full)	none (no result: GSK3beta inhib)
COc1cc2c(cc1O)C[C@H]1NCCc3cc4c(c-2c31)OCO4	DYRK1A inh 72
COc1ccc(-n2c(O)c(C(C)=NCCCn3ccnc3)c(=O)[nH]c2=O)cc1	GSK3 alpha inh 54
N#CC(C#N)=Cc1ccc(N2CCOCC2)cc1	none
N#C/C(=C\c1ccc(O)cc1)C(=O)O (tested in a mixture with another compound)	DYRK1A inh 79 (no result: GSK3beta inhib, STK33 kinase inh, GSK3 alpha inh) | ADP-Glo artifact inactive
C=C1C2[C@H](OC(C)=O)[C@@H]3CC(=O)[C@]4(C)OC[C@@]3(C)[C@@]4(O)[C@@H](OC(C)=O)[C@H](OC(C)=O)[C@@]2(COC(=O)c2ccccc2)[C@@H](OC(C)=O)C[C@@H]1O (stereo not given in full)	none
O=P(O)(Oc1ccccc1)c1ccccc1	none (no result: GSK3beta inhib, STK33 kinase inh, GSK3 alpha inh, DYRK1A inh)
Oc1cc2c(cc1O)[C@H]1c3ccccc3CN[C@@H]1CC2	STK33 kinase inh 28 (no result: CDK5 p35 inh, DYRK1A inh)
COc1cc(C(O)CNC(C)C)cc(F)c1OC (stereo not given)	none
COc1ccc2c3c([nH]c2c1)C(C)=NCC3	DYRK1A inh 86 | ADP-Glo artifact inactive
CCN1C(=O)C(=C/C=C/c2ccco2)C(=O)N(CC)C1=S	none
